This is an account of results in ChEMBL document CHEMBL2203265, “Discovery of tetrahydropyridopyrimidine phosphodiesterase 10A inhibitors for the treatment of schizophrenia” (Bioorg Med Chem Lett, 2012).

In series [1] the target is cAMP and cAMP-inhibited cGMP 3',5'-cyclic phosphodiesterase 10A (Homo sapiens, UniProt Q9Y233). In words: Inhibition of PDE10A.
The nature of series [2]: Solubility of the compound at pH 7. Format: physicochemical. The following applies: buffer.
Series [3] concerns Rattus norvegicus. Nature of the series: Toxicity in rat assessed as decrease in total body fat at 4 mg/kg, po administered for 7 days relative to vehicle-treated control. Format: organism-based. Also on record: dose 4 mg/kg, route oral. The following applies: in vivo, 168 h. The essentials:
(§1)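 Rats given chronic dosing over 7 days. Body weight gain, total body fat and lean body mass recorded at the end of treatment and compared with a vehicle-treated group for statistical significance; n = 12 per group.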

For series [4], the system named is Rattus norvegicus. In words: Toxicity in rat assessed as decrease in lean body mass at 4 mg/kg, po administered for 7 days relative to vehicle-treated control. Format: organism-based. Also on record: dose 4 mg/kg, route oral. The conditions noted are these: in vivo, 168 h. In short, it runs like this:
as §1

The subject of series [5] is Rattus norvegicus. In words: Toxicity in rat assessed as decrease in weight gain at 4 mg/kg, po administered for 7 days relative to vehicle-treated control. The conditions noted are these: in vivo, 168 h. Also on record: dose 4 mg/kg, route oral. Format: organism-based. The essentials: as §1
The next series deals with Salmonella typhimurium. Nature of the series: Mutagenicity against Salmonella typhimurium up to 5000 ug/plate by Ames test. The following applies: salmonella enterica subsp. enterica serovar typhimurium. Format: toxicity, organism-based. On the technique in general: The Ames test detects mutagens through reverse mutation in bacteria.
The species entered for series [6] is Homo sapiens. Nature of the series: Selectivity ratio of Ki for human PDE1A to Ki for human PDE10A.
In series [7] the test system is Rattus norvegicus. In words: Toxicity in rat assessed as decrease in weight gain up to 10 mg/kg, po administered for 7 days relative to vehicle-treated control. Also on record: dose 10 mg/kg, route oral. The following applies: in vivo, 168 h. Format: organism-based. The essentials:
(§2)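 Rats are dosed orally for 7 days, with olanzapine at 4 mg/kg as the comparator. Weight gain, body fat, and lean body mass are measured against vehicle, n = 12/group.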

Series [8] has as its system Rattus norvegicus. In words: Inhibition of PDE10A in po dosed rat assessed as increase in striatal cGMP level after 2 hrs relative to vehicle-treated control. Format: functional, organism-based. In short, it runs like this:
(§3)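 Rats given the compound orally. Striatal cGMP is measured 2 h after dosing and expressed relative to vehicle-injected controls.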

A short description of series [9]: Clearance in dog. Format: ADME, organism-based, Canis lupus familiaris. The conditions noted are these: in vivo.
A short description of series [10]: Time-dependent inhibition of cytochrome P450. Format: ADME.
Series [11] concerns Rattus norvegicus. In words: Inhibition of PDE10A in rat assessed as increase in striatal cGMP level at 30 mg/kg, po after 2 hrs relative to vehicle-treated control. Format: functional. Also on record: scale not given: the % may be the effect or the level left. The essentials:
as §3

The target in series [12] is T1, Nuclear receptor subfamily 1 group I member 2 (Homo sapiens, UniProt O75469).
T1 sequence (O75469 whole entry): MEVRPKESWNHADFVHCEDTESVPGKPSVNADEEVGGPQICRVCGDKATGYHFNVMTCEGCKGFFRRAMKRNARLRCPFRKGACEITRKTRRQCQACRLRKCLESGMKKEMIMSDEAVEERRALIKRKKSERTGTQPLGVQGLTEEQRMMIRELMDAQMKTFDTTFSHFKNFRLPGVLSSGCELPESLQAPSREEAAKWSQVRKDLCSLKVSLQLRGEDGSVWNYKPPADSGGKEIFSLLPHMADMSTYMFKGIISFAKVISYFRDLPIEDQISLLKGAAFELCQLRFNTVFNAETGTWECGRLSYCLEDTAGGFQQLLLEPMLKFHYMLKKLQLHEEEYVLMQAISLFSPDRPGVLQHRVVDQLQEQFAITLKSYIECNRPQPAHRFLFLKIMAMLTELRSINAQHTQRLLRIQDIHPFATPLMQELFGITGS
Nature of the series: Activation of PXR.

Series [13] is filed under the species Homo sapiens. Nature of the series: Selectivity ratio of Ki for human PDE4A to Ki for human PDE10A.
Series [14] is described as follows: Plasma concentration in rat at 3 mg/kg, po at 2 hrs. Format: ADME, organism-based. Also on record: dose 3 mg/kg, route oral. The essentials: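 Plasma drug concentration is sampled 2 h after oral dosing in the rat hyperlocomotion study.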
For series [15], the species on record is Homo sapiens. Nature of the series: Selectivity ratio of Ki for human PDE11A to Ki for human PDE10A.
The nature of series [16]: Reversible inhibition of cytochrome P450. Format: ADME.
The species entered for series [17] is Homo sapiens. In words: Selectivity ratio of Ki for human PDE9A to Ki for human PDE10A.
The test system of series [18] is Rattus norvegicus. In words: Antipsychotic activity in rat assessed as inhibition of MK801-induced hyperlocomotion at 3 mg/kg, po. Format: functional, organism-based. Also on record: dose 3 mg/kg. In short, it runs like this: (§4)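 Oral dosing in rats challenged with the psychostimulant MK-801. Locomotor activity is scored against vehicle-only animals and against animals given MK-801 alone.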

Series [19] has as its system Rattus norvegicus. In words: Antipsychotic activity in rat assessed as increase in cognitive function at 1 mg/kg, po by NOR assay. Format: functional, organism-based. Also on record: dose 1 mg/kg.
For series [20], the system named is Rattus norvegicus. Nature of the series: Antipsychotic activity in po dosed rat assessed as inhibition of MK801-induced hyperlocomotion. Format: functional, organism-based. In short, it runs like this: as §4
Series [21] relates to Rattus norvegicus. In words: Toxicity in rat assessed as increase in prolactin level up to 50 mg/kg, po. Format: organism-based. Also on record: dose 50 mg/kg, route oral. The following applies: in vivo. The essentials:
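Circulating prolactin is measured in rats after oral administration, with haloperidol at 1.5 mg/kg as the control.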

The test system of the next series is Canis familiaris. Nature of the series: Cardiotoxicity in dog assessed as QTc prolongation at 13,29 and 42 mg/kg, iv administered sequentially at 30 mins periods. Format: toxicity, organism-based, Canis lupus familiaris. Also on record: dose 42 mg/kg, route intravenous. The following applies: in vivo, 0.5 h.
In series [22] the test system is Rattus norvegicus. In words: Toxicity in rat assessed as decrease in total body fat up to 10 mg/kg, po administered for 7 days relative to vehicle-treated control. Format: organism-based. Also on record: dose 10 mg/kg, route oral. The conditions noted are these: in vivo, 168 h. The essentials: as §2
For series [23], the species on record is Homo sapiens. In words: Selectivity ratio of Ki for human PDE2A to Ki for human PDE10A.
The species named for series [24] is Homo sapiens. In words: Selectivity ratio of Ki for human PDE7A to Ki for human PDE10A.
The test system of series [25] is Rattus norvegicus. In words: Toxicity in rat assessed as decrease in lean body mass up to 10 mg/kg, po administered for 7 days relative to vehicle-treated control. Format: organism-based. Also on record: dose 10 mg/kg, route oral. The following applies: in vivo, 168 h. In short, it runs like this: as §2
Series [26] is filed under the species Rattus norvegicus. In words: Antipsychotic activity in rat by conditioned avoidance response assay. Format: functional, organism-based.
For series [27], the species on record is Homo sapiens. In words: Selectivity ratio of Ki for human PDE6A to Ki for human PDE10A.
The species named for series [28] is Homo sapiens. Nature of the series: Selectivity ratio of Ki for human PDE8A to Ki for human PDE10A.
The species named for series [29] is Homo sapiens. In words: Selectivity ratio of Ki for human PDE5A to Ki for human PDE10A.
For series [30], the system named is Rattus norvegicus. Nature of the series: Toxicity in rat assessed as induction of catalepsy up to 50 mg/kg, po. Format: organism-based. Also on record: dose 50 mg/kg, route oral. The conditions noted are these: in vivo. In short, it runs like this: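 Catalepsy in rats is scored by fore-limb retraction (paw test) after oral administration, with haloperidol at 1.5 mg/kg as the control.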

The nature of series [31]: Clearance in monkey. Format: ADME, organism-based, Macaca mulatta. The conditions noted are these: rhesus monkey, in vivo.
Series [32] can be described thus: Clearance in rat. Format: ADME, organism-based. The following applies: in vivo.
Series [33] is filed under the species Homo sapiens. Nature of the series: Selectivity ratio of Ki for human PDE3A to Ki for human PDE10A.

≈ marks a conversion by molar mass, not a printed value. Calls of active or inactive are those of the source. The rule behind the calls is not given here. Some results are limits rather than exact numbers.

Chain of cAMP and cAMP-inhibited cGMP 3',5'-cyclic phosphodiesterase 10A (Q9Y233 whole entry): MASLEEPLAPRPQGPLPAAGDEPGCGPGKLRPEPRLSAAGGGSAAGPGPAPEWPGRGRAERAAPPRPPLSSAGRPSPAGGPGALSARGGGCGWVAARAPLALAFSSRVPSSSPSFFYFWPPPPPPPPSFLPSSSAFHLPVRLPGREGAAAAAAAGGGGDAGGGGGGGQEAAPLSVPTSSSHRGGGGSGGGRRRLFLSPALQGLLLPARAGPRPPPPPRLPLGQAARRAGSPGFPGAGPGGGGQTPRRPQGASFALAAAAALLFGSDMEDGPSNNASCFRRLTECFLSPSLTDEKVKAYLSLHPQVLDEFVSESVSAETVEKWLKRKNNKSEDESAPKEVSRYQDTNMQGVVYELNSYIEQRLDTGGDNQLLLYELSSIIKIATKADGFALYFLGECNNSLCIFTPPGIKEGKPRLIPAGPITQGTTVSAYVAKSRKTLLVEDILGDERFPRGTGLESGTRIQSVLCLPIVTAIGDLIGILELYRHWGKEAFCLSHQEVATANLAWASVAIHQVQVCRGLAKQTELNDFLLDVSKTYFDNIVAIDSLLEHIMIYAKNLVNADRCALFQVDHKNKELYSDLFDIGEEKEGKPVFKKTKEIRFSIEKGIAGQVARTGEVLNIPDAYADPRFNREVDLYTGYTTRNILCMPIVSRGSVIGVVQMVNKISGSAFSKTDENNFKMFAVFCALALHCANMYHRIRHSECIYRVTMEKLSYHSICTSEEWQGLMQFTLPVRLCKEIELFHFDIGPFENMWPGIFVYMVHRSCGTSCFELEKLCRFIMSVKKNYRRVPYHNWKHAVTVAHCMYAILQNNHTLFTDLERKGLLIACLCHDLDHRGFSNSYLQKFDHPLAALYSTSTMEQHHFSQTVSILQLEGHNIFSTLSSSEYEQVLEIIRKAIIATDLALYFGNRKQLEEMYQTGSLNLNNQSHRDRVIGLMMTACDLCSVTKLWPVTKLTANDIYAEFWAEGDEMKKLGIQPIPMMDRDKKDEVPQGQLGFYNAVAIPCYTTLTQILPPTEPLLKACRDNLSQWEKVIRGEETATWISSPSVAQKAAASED

In the case of `Cc1ccncc1NC(=O)N1CCc2nc(-c3cccnc3)nc(OC(C)C)c2C1`, the affinity in series [1] corresponds to a Ki of 7.9 nM. In series [2], the solubility (in general, how much of the substance goes into solution per volume) was above 75 µM.
On to `COCCOc1nc(-c2ccncc2)nc2c1CN(C(=O)Nc1ccccc1)CC2`, for which, in [1], the Ki – broadly, a measure of affinity in units of concentration, obtained from inhibition or displacement – amounted to 135 nM. The molecule also displayed a solubility in series [2] above 75 µM.
Consider `CN(CCc1ccccn1)c1nc(-c2cccnc2)nc2c1CN(C(=O)Nc1ccccc1)CC2`, for which the Ki in series [1] turned out to be 121 nM. For the same molecule, in series [2], the solubility was above 75 µM.
With `Cc1nc2c(c(N(C)CCc3ccccn3)n1)CN(C(=O)Nc1ccccc1)CC2`, in series [1], the Ki came out at 4340 nM.
Consider `CC(C)CC(=O)N1CCc2nc(-c3ccncc3)nc(N(C)CCc3ccccn3)c2C1`, for which the Ki in series [1] is 868 nM. In [2], this molecule showed a solubility above 75 µM.
Regarding `CN(C)c1nc2c(c(N(C)CCc3ccccn3)n1)CN(C(=O)Nc1ccccc1)CC2`, the Ki in series [1] came out at 512 nM.
For `CC(C)Oc1nc(-c2ccncc2)nc2c1CN(C(=O)Nc1ccccc1)CC2`, the affinity in series [1] corresponds to a Ki of 98 nM. For the same molecule, in [2], the solubility is above 75 µM.
The corresponding values for `COc1nc(-c2ccncc2)nc2c1CN(C(=O)Nc1ccccc1)CC2` are 422 nM and above 75 µM.
The molecule `Cc1ccncc1NC(=O)N1CCc2nc(-c3ccc(C(F)(F)F)nc3)nc(OC(C)C)c2C1` had a Ki in [1] of 247 nM.
With `Cc1cc2c(s1)Nc1ccccc1N=C2N1CCN(C)CC1` [OLANZAPINE], the Activity result in the series on Rattus norvegicus [3], in the series on Rattus norvegicus [4] and in the series with Rattus norvegicus [5] was “Toxic” throughout.
`CN(CCc1ccccn1)c1nc(-c2ccncc2)nc2c1CN(C(=O)Nc1ccncc1)CC2` had a Ki in [1] of 117 nM. The molecule further came in with a solubility in series [2] above 75 µM.
Take `COCCOc1nc(-c2ccc(Cl)nc2)nc2c1CN(C(=O)c1ncn3ccccc13)CC2` [THPP-1]: the Activity result was “Non-toxic” in the series with Salmonella typhimurium; “Non-toxic” in the series on Rattus norvegicus [7]; above 150% in the series with Rattus norvegicus [11]; “Not Active” in series [12]; “Non-toxic” in the series with Rattus norvegicus [21]; “Non-toxic” in the series on Canis familiaris. The Activity entry in the series with Rattus norvegicus [22] is “Non-toxic”; with Rattus norvegicus [25], “Non-toxic”; in the series listed under Rattus norvegicus [26], “Dose-dependent effect”; in the series with Rattus norvegicus [30] it was “Non-toxic”. Further, the Ratio Ki was above 1000 in the series filed under Homo sapiens [6]; above 1000 in the series filed under Homo sapiens [13]; 300 in the series listed under Homo sapiens [15]; above 1000 in the series listed under Homo sapiens [17]; above 1000 in the series filed under Homo sapiens [23]; above 1000 in the series listed under Homo sapiens [24]. The Ratio Ki in the series filed under Homo sapiens [27] is 44; in the series filed under Homo sapiens [28] it was above 1000; in the series filed under Homo sapiens [29], 116; in the series listed under Homo sapiens [33] it was above 1000. Also, the inhibition entry with Rattus norvegicus [8] and in the series with Rattus norvegicus [20] was “Dose-dependent effect” each time. Also, the clearance (in general, a measure of how efficiently the substance is removed, as volume per time) in [9] stood at 3.8 mL/min/kg; in series [31] it was 7.7 mL/min/kg; in [32], 6 mL/min/kg. In addition, the “inhibition (INH)” value in [10] and in series [16] was “Not Active” in each case. This molecule also returned a solubility in [2] of 20 µM (≈ 9.3 µg/mL). This molecule also had a concentration at 2 h in [14] of 730 nM. The outcome in the series with Rattus norvegicus [18] and with Rattus norvegicus [19] was Active.
As for `CC(C)Oc1nc(-c2ccc(Cl)nc2)nc2c1CN(C(=O)N(C)c1cn[nH]c1)CC2`, in series [1], the affinity corresponds to a Ki of 1 nM.
On the same count and under the same terms, as for `Cc1ccncc1NC(=O)N1CCc2nc(-c3ccc(F)nc3)nc(OC(C)C)c2C1`, the figure is 3 nM; as for `Cc1ccncc1NC(=O)N1CCc2nc(-c3ccc(Cl)nc3)nc(OC(C)C)c2C1`, 0.6 nM.
Take `CN(CCc1ccccn1)c1nc(-c2ccncc2)nc2c1CN(C(=O)Nc1cccc(F)c1)CC2`: the Ki in series [1] was 156 nM. The molecule also returned a solubility in [2] above 75 µM.
